According to publication PMC4668232 (Cancer research, 2015):
Numbered stars: 1 amine (or outer) side, 2 acyl side, 3 side chain; on linkers, the order of the positions; unused ones are H or OH. Peptide text beside a SMILES is read from it. * marks the point of attachment. AMC = Cc1cc(=O)oc2cc(N*)ccc12; Suc = O=C(CCC(=O)[*:2])[*:1]; Cbz = O=C(OCc1ccccc1)*

Assays:
UCH37 = UCH37 (Mus musculus, UniProt Q9WUP7); assay: DUB activity profiling in cell lysates, UCH37 labeling; type: biochemical; details: read-out: IC50, inhibition of UCH37 labeling
USP9x = USP9x (Mus musculus, UniProt P70398); assay: DUB activity profiling in cell lysates, USP9x labeling; type: biochemical; details: read-out: IC50, inhibition of USP9x labeling
[1] = system: PARP cleavage in BaF3/p210 cells; assay: PARP cleavage, western blot; type: cell-based, mouse; details: 5 μM
Flag-Mcl-1 in COS1 cells = assay: Flag-Mcl-1 ubiquitination, immunoprecipitation; type: cell-based, African green monkey; details: COS1 cells expressing Flag-Mcl-1, 2 h
DUBs = type: biochemical, mouse; details: for Reversibility of inhibition of DUB labeling: lysate incubated with 250 μM ITC, then diluted 20-fold into HA-UbVS; for Labeling of several DUBs (bands between 120 and 300 kDa): cell lysates, HA-UbVS
catalytic domain of USP7 = catalytic domain of USP7 (Homo sapiens, UniProt Q93009); assay: Recombinant DUB assay, USP7 catalytic domain; type: biochemical
USP7 = USP7 (Mus musculus, UniProt Q6A4J8); assay: DUB activity profiling in cell lysates, USP7; type: biochemical; details: immunoblotting
[2] = system: K48-linked Ub in BaF3/p210 cells; assay: K48-linked HMW-Ub accumulation, whole cell lysate western blot; type: cell-based, mouse; details: 4 h; for Increase in K48-linked Ub: 15 μM; for Accumulation of K48-linked HMW-Ub: bortezomib 20 nM
[3] = system: Bcr-Abl in BaF3/p210 cells; assay: Bcr-Abl levels and aggregation, western blot; type: cell-based, mouse
[4] = target: UCH37 in the 19S regulatory particle (Homo sapiens, UniProt Q9Y5K5); assay: Activity profiling of UCH37 in 19S regulatory particle with Cy5-UbVME; type: biochemical; details: read-out: EC50, inhibition of UCH37
[5] = system: MCF7, NIH3T3 and COS1 cells; assay: Proliferation/viability assay, 48 h; type: cell-based
recombinant USP9x [6] = target: T1, recombinant USP9x (Homo sapiens, UniProt Q93008); assay: Recombinant DUB assay; type: biochemical; details: for Ki: read-out: Ki, recombinant USP9x, Ub-AMC hydrolysis
In short: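 Purified recombinant human USP9x was assayed by Ub-AMC hydrolysis. AMC release was monitored fluorimetrically at 37 °C in 50 mM HEPES pH 7.6, 100 mM NaCl, 0.75 mM BME and quantified against AMC standard curves. Slow-binding kinetics were analysed: kon was determined at varied Ub-AMC concentrations to assign inhibition mode, and Ki was derived.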

[7] = system: BaF3, BaF3/p210 and K562 cells; assay: Proliferation/viability assay, 48 h; type: cell-based; details: read-out: EC50, viability
cancer cell lines = details: read-out: EC50, inhibition of cell growth; exposure for only 3 h; cited from earlier work
[8] = system: K63-linked Ub in BaF3/p210 cells; assay: K63-linked HMW-Ub accumulation, whole cell lysate western blot; type: cell-based, mouse; details: 4 h
recombinant UCHL3 = recombinant UCHL3 (Homo sapiens, UniProt P15374); assay: Recombinant DUB assay, UCHL3; type: biochemical
recombinant USP9x [9] = target: T1, recombinant USP9x; assay: Labeling of recombinant USP9x with Cy5-UbVME; type: biochemical; details: read-out: IC50, inhibition of labeling of recombinant USP9x with Cy5-UbVME; purified recombinant enzyme
[10] = system: 26S proteasome activity in COS1 cells expressing Ub^G76V-GFP; assay: Ubiquitin G76V-GFP assay; type: cell-based, African green monkey; details: 8 h; for Effect on GFP levels: BITC, PEITC 12 μM, WP1130 5 μM
[11] = system: Bcr-Abl in BaF3/p210 and K562 cells; assay: Bcr-Abl ubiquitination; type: cell-based; details: 5 μM, 2 h
In short: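 BaF3/p210 cells (1 h) or K562 cells (2 h) were exposed to 5 μM test compound or 0.1% DMSO at 37 °C. Lysates were set to 1 mg/mL and pre-cleared with protein G (1 h, 4 °C). Bcr-Abl was immunoprecipitated with anti-cAbl overnight at 4 °C onto protein G beads. Alternatively, K63-linked polyubiquitinated proteins were enriched on RAP80-UIM agarose. Immunoblotting followed.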

USP24 = USP24 (Mus musculus, UniProt B1AY13); assay: DUB activity profiling in cell lysates, USP24 labeling; type: biochemical; details: read-out: IC50, USP24 labeling
USP9x in BaF3/p210 cells = USP9x in BaF3/p210 cells (Mus musculus, UniProt P70398); assay: USP9x inhibition in living cells; type: cell-based; details: read-out: IC50, USP9x inhibition in cells; BaF3/p210 cells treated 4 h
Mcl-1 in BaF3/p210 cells = assay: Mcl-1 levels, western blot; type: cell-based, mouse; details: 4 h
human 20S proteasome = human 20S proteasome (Homo sapiens, UniProt P28074); assay: 20S proteasome assay; type: biochemical; details: substrate; Hill coefficient = 2; pH 7.6, 25 °C
[12] = system: proteasome activity of rabbit reticulocyte lysate; assay: Proteasome activity of rabbit reticulocyte lysate; type: biochemical; details: substrate; Hill coefficient = 1.3

T1 sequence (Q93008 whole entry): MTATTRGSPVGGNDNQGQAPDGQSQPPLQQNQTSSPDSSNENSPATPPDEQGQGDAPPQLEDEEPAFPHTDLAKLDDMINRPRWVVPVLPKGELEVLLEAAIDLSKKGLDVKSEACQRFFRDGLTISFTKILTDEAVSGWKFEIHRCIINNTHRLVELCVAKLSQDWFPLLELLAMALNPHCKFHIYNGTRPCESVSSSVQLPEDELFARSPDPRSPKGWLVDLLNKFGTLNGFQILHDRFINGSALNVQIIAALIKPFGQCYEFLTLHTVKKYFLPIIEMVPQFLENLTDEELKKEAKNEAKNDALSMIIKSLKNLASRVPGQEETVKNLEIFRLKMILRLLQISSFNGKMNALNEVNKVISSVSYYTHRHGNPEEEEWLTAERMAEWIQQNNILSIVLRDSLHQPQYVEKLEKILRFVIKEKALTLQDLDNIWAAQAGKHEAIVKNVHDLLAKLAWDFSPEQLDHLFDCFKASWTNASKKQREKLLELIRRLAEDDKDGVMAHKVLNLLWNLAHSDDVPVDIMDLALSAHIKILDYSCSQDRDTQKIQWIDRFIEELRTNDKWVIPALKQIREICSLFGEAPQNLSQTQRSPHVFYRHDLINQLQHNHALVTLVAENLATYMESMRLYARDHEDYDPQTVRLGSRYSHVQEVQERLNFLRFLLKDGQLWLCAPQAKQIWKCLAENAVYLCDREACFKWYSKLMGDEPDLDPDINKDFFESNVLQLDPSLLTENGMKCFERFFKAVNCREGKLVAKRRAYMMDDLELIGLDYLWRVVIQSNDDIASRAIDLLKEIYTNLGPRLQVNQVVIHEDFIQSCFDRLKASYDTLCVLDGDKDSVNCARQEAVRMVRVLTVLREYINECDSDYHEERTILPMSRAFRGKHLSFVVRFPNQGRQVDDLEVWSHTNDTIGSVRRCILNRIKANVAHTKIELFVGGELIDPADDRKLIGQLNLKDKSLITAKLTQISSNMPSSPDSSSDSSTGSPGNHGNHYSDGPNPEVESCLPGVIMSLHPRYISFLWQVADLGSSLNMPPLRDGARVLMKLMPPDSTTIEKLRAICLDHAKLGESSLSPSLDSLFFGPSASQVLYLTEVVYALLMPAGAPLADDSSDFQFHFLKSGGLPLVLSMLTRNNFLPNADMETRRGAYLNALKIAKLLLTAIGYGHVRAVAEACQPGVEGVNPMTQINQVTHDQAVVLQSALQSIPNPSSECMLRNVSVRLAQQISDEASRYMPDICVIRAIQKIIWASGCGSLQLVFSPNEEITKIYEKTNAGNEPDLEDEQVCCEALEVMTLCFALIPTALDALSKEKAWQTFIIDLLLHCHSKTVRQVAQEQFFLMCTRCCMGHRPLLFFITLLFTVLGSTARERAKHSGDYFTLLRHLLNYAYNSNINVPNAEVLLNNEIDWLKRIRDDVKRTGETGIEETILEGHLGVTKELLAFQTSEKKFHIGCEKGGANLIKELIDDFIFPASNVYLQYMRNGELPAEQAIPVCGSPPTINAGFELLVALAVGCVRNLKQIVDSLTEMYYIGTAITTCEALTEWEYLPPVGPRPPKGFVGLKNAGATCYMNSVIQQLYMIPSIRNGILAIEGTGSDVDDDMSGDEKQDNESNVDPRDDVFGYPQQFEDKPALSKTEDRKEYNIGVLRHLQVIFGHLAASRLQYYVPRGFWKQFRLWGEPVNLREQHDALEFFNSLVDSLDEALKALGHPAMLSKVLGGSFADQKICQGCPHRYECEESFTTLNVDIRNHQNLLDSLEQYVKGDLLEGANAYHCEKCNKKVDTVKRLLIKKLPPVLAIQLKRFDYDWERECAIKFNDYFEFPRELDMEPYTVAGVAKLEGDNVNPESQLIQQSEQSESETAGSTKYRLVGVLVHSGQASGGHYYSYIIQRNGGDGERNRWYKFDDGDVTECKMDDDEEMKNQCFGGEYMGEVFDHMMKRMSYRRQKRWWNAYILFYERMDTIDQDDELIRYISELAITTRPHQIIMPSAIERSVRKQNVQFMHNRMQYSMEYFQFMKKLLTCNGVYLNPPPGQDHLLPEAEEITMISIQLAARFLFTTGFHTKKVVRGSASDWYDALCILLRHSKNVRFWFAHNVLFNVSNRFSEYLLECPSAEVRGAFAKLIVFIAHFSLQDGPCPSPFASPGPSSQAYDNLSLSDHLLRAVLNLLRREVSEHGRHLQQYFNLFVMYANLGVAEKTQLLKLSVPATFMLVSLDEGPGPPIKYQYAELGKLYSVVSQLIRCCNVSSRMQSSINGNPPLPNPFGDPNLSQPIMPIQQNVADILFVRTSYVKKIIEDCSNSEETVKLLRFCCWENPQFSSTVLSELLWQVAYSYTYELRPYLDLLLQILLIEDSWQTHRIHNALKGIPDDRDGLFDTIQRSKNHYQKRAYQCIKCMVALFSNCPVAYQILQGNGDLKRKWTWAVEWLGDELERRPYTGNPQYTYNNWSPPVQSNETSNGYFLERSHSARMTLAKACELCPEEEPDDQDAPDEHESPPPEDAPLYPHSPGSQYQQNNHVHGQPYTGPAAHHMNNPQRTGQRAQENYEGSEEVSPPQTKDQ
Sequence of USP7 (Q6A4J8 whole entry): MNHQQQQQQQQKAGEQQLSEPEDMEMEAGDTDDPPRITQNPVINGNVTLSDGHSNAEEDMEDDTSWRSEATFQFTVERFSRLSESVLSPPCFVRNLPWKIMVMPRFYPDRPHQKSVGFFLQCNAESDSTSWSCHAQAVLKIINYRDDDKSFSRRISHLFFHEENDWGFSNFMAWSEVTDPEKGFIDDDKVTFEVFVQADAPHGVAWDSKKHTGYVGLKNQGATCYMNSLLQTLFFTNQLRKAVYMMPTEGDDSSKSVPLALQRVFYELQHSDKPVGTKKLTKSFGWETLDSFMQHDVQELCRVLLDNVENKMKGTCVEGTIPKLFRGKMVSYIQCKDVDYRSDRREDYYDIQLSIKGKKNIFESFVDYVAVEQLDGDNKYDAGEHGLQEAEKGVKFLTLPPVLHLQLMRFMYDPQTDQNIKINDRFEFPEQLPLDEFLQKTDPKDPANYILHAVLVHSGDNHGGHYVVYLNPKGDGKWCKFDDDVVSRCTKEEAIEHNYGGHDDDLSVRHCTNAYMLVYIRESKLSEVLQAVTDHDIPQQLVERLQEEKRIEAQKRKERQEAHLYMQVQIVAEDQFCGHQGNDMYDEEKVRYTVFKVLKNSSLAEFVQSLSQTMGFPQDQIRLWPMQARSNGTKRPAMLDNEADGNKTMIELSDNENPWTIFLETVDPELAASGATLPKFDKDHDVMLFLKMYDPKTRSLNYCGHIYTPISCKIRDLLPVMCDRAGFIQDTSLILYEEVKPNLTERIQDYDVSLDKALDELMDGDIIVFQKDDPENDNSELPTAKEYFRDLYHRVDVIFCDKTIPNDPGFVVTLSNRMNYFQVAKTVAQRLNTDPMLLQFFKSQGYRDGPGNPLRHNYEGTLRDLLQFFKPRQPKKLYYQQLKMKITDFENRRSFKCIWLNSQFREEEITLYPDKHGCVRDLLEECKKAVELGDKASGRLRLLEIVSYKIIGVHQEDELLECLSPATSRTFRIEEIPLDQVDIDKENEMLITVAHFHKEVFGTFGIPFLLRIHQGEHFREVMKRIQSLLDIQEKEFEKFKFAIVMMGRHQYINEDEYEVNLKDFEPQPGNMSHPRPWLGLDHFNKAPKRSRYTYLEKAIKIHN
Sequence of recombinant UCHL3 (P15374 whole entry): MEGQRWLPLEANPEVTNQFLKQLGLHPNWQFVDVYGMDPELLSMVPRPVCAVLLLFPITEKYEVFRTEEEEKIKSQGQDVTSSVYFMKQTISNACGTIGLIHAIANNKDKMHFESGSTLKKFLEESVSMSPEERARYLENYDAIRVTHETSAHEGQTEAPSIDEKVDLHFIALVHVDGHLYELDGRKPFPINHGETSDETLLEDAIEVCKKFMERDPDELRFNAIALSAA
Sequence of catalytic domain of USP7 (Q93009 214-521 limits assumed): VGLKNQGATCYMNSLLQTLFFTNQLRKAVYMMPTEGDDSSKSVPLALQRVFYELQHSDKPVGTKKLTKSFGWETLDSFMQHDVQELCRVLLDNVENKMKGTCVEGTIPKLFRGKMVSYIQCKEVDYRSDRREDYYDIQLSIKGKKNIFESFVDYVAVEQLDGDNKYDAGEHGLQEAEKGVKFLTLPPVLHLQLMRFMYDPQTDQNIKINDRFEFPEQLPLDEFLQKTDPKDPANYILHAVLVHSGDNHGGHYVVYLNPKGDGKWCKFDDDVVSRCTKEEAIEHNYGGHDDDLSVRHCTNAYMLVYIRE
Sequence of UCH37 (Q9WUP7 whole entry): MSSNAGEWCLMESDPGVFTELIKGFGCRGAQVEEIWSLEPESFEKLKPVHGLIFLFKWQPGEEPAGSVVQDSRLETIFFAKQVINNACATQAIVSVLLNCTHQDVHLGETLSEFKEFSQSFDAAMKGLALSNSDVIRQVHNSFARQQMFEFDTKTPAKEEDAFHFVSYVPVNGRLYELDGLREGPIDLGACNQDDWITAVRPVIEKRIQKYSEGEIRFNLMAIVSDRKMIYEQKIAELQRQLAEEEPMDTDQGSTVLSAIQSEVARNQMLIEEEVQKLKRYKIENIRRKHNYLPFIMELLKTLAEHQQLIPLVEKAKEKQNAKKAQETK

In the case of S=C=NCCc1ccccc1 [PEITC, phenethyl ITC], the IC50 (UCH37) is reported as 13 ± 1 µM, the IC50 (USP9x) is reported as 15 ± 3 µM and the “Time at which PARP cleavage was observed” value [1] is reported as 4 h. For the same compound, the “Levels of ubiquitinated Flag-Mcl-1” value (Flag-Mcl-1 in COS1 cells) was “increased”, the “Reversibility of inhibition of DUB labeling” value (DUBs) was “slowly reversible” and the “Inhibition of the catalytic domain of USP7” value (catalytic domain of USP7) was “No inhibition”. The “Inhibition of USP7” value (USP7) was “do not inhibit”, the “Increase in K48-linked Ub” value [2] was 2 to 4 fold and the “Effect on levels of total Bcr-Abl” value [3] was “decreased”. The “Bcr-Abl level, % of its initial level” value ([3]; 5 μM, within 2 h) was 20%, the EC50 [4] was 36 ± 5 µM and the “Fold less sensitive than Mcl-1-dependent cells” value [5] was 8 to 40 fold. The “Mode of inhibition of recombinant USP9x” value (recombinant USP9x [6]) was “slow binding competitive inhibitors”, the Ki (recombinant USP9x [6]) was 23 ± 2 µM and the EC50 [7] was 1 to 3 µM. For the same compound, the EC50 (cancer cell lines) was 1.8 to 17 µM, the “Increase in K63-linked Ub” value [8] was 9-18 fold and the “Inhibition of recombinant UCHL3” value (recombinant UCHL3) was “No inhibition”. The IC50 (recombinant USP9x [9]) was 20 ± 2 µM, the “Effect on GFP levels” value [10] was “did not increase” and the Bcr-Abl ubiquitination [11] was “increase”. For the same compound, the IC50 (USP24) was 28 ± 5 µM, the IC50 (USP9x in BaF3/p210 cells) was 7 ± 2 µM and the “Effect on Mcl-1 levels” value (Mcl-1 in BaF3/p210 cells) was “decrease”.

In the case of S=C=NCc1ccccc1 [BITC, benzyl ITC], the IC50 (UCH37) is reported as 22 ± 4 µM, the IC50 (USP9x) is reported as 27 ± 6 µM and the “Time at which PARP cleavage was observed” value [1] is reported as 6 h. For the same compound, the “Levels of ubiquitinated Flag-Mcl-1” value (Flag-Mcl-1 in COS1 cells) was “increased”, the “Reversibility of inhibition of DUB labeling” value (DUBs) was “slowly reversible” and the “Inhibition of the catalytic domain of USP7” value (catalytic domain of USP7) was “No inhibition”. For the same compound, the “Inhibition of USP7” value (USP7) was “do not inhibit”, the “Increase in K48-linked Ub” value [2] was 2 to 4 fold and the “Effect on levels of total Bcr-Abl” value [3] was “decreased”. The Bcr-Abl knockdown ([3]; 5 μM, 2 h) was “essentially complete”, the EC50 [4] was 31 ± 6 µM and the “Fold less sensitive than Mcl-1-dependent cells” value [5] was 8 to 40 fold. The “Mode of inhibition of recombinant USP9x” value (recombinant USP9x [6]) was “slow binding competitive inhibitors”, the Ki (recombinant USP9x [6]) was 25 ± 1 µM and the EC50 [7] was 1 to 3 µM. For the same compound, the EC50 (cancer cell lines) was 1.8 to 17 µM, the “Increase in K63-linked Ub” value [8] was 9-18 fold and the “Inhibition of recombinant UCHL3” value (recombinant UCHL3) was “No inhibition”. For the same compound, the “Effect on GFP levels” value [10] was “did not increase”, the Bcr-Abl ubiquitination [11] was “increase” and the IC50 (USP24) was 56 ± 5 µM. For the same compound, the IC50 (USP9x in BaF3/p210 cells) was 4 ± 1 µM and the “Effect on Mcl-1 levels” value (Mcl-1 in BaF3/p210 cells) was “decrease”.

With CC(C)C[C@H](NC(=O)[C@H](Cc1ccccc1)NC(=O)c1cnccn1)B(O)O [bortezomib, reference compound] the “Levels of ubiquitinated Flag-Mcl-1” value (Flag-Mcl-1 in COS1 cells) was “increased”, the “Accumulation of K48-linked HMW-Ub” value [2] was “increased” and the “Effect on K63-linked Ub” value ([8]; bortezomib 20 nM) was “no effect”. For the same compound, the “Increase in GFP fluorescence” value ([10]; bortezomib 4 μM) was 1.5 fold and the “Effect on Mcl-1 levels” value (Mcl-1 in BaF3/p210 cells) was “increased”.

For O=C1/C(=C/c2ccc([N+](=O)[O-])cc2)CS(=O)(=O)C/C1=C\c1ccc([N+](=O)[O-])cc1 [G5, reference compound], the “Labeling of several DUBs (bands between 120 and 300 kDa)” value (DUBs) was “reduced”.

For CC(C)C[C@@H](C=O)NC(=O)[C@H](CC(C)C)NC(=O)[C@H](CC(C)C)NC(=O)OCc1ccccc1 [MG-132, reference compound] (Cbz-Leu-Leu-Leu-aldehyde), the “Effect on Mcl-1 levels” value (Mcl-1 in BaF3/p210 cells) was “increased”.

For Cc1cc(=O)oc2cc(NC(=O)[C@H](Cc3ccc(O)cc3)NC(=O)[C@@H](NC(=O)[C@H](CC(C)C)NC(=O)[C@H](CC(C)C)NC(=O)CCC(=O)O)C(C)C)ccc12 [Suc-Leu-Leu-Val-Tyr-AMC] (Suc-LLVY-{AMC}), the “K0.5 for human 20S proteasome” value (human 20S proteasome) was 12 ± 2 µM and the “Apparent K0.5 of proteasome activity of rabbit reticulocyte lysate” value [12] was 28 ± 3 µM.

In the case of C[S+]([O-])CCCCN=C=S (stereo not shown) [SFN, sulforaphane], the “Accumulation of K48-linked HMW-Ub” value [2] is listed as “no effect” and the EC50 (cancer cell lines) is listed as roughly 50 µM.

In the case of CCC[C@H](NC(=O)/C(C#N)=C/c1cccc(Br)n1)c1ccccc1 [WP1130, reference compound], the “Levels of ubiquitinated Flag-Mcl-1” value (Flag-Mcl-1 in COS1 cells) is reported as “increased”, the “Labeling of several DUBs (bands between 120 and 300 kDa)” value (DUBs) is reported as “reduced” and the “Effect on GFP levels” value [10] is reported as “did not cause an increase”.
